Holding throughout (assay type): functional
The subject of assay [1] is Bacillus subtilis. Description: Antibacterial activity against Bacillus subtilis 154921 at 1 mg/ml after 24 hrs by agar-well diffusion technique. The conditions noted are these: Bacillus subtilis, 154921, 24 h; read-out: DIZ. In outline:
(§1)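 Each bacterial strain (0.1 ml) was spread on nutrient agar, and 4 mm wells were cut with a sterile cork borer. Wells were loaded with test chemical at a final 1 mg ml^-1, then incubated at 37 °C for 24 h. Inhibition zone diameters around the wells were measured, averaged over 3 replicas.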

Assay [2] deals with Escherichia coli. Kind of assay: Antibacterial activity against Escherichia coli 124300 at 1 mg/ml after 24 hrs by agar-well diffusion technique. The conditions noted are these: Escherichia coli, 124300, 24 h; read-out: DIZ. In outline:
as §1

Assay [3] has as its system Staphylococcus aureus. Kind of assay: Antibacterial activity against Staphylococcus aureus 155554A at 1 mg/ml after 24 hrs by agar-well diffusion technique. As to conditions: read-out: DIZ. An outline of the steps:
as §1

In assay [4] the test system is Candida albicans. Kind of assay: Antifungal activity against Candida albicans 155965 at 1 mg/ml after 48 hrs by agar-well diffusion technique. As to conditions: Candida albicans, 155965, 48 h; read-out: DIZ. An outline of the steps: (§2)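 Yeast (0.1 ml) was spread on potato dextrose agar, and 4 mm wells were cut with a sterile cork borer. Wells were loaded with test chemical at a final 1 mg ml^-1, then incubated at 25 °C for 48 h. Inhibition zones around the wells were measured, averaged over 3 replicas.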

In assay [5] the test system is Pseudomonas aeruginosa. Kind of assay: Antibacterial activity against Pseudomonas aeruginosa 155250A at 1 mg/ml after 24 hrs by agar-well diffusion technique. The conditions noted are these: read-out: DIZ. An outline of the steps:
as §1

For assay [6], the system named is Saccharomyces cerevisiae. Description: Antifungal activity against Saccharomyces cerevisiae 156250 at 1 mg/ml after 48 hrs by agar-well diffusion technique. The conditions noted are these: Saccharomyces cerevisiae, 156250, 48 h; read-out: DIZ. An outline of the steps:
as §2

The test system of assay [7] is Serratia marcescens. Description: Antibacterial activity against Serratia marcescens 155449 at 1 mg/ml after 24 hrs by agar-well diffusion technique. The conditions noted are these: Serratia marcescens, 155449, 24 h; read-out: DIZ. An outline of the steps: as §1
For assay [8], the system named is Saccharomyces cerevisiae. Kind of assay: Antifungal activity against Saccharomyces cerevisiae 156250 at 100 mg/ml after 48 hrs by agar-well diffusion technique. As to conditions: Saccharomyces cerevisiae, 156250, 48 h; read-out: DIZ. In outline: (§3)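 0.1 ml of the yeast spread on potato dextrose agar. 4 mm wells were cut with a sterile cork borer and filled with test solution. Plates were incubated at 25 °C for 48 h. Inhibition zones around the wells were measured, and the mean of 3 replicas was recorded. Cycloheximide served as the antifungal reference.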

Assay [9] has as its system Candida albicans. Description: Antifungal activity against Candida albicans 155965 at 100 mg/ml after 48 hrs by agar-well diffusion technique. The conditions noted are these: Candida albicans, 155965, 48 h; read-out: DIZ. An outline of the steps: as §3
The subject of assay [10] is Pseudomonas aeruginosa. Kind of assay: Antibacterial activity against Pseudomonas aeruginosa 155250A at 100 mg/ml after 24 hrs by agar-well diffusion technique. The conditions noted are these: read-out: DIZ. An outline of the steps:
(§4)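 The penicillin reference was applied at 100 mg ml^-1 in 4 mm wells on nutrient agar plates spread with 0.1 ml of each bacterial strain. Plates were incubated at 37 °C for 24 h, and inhibition zones were measured as the average of 3 replicas.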

Assay [11] has as its system Escherichia coli. Description: Antibacterial activity against Escherichia coli 124300 at 100 mg/ml after 24 hrs by agar-well diffusion technique. The conditions noted are these: Escherichia coli, 124300, 24 h; read-out: DIZ. An outline of the steps: as §4
Assay [12] has as its system Serratia marcescens. Description: Antibacterial activity against Serratia marcescens 155449 at 100 mg/ml after 24 hrs by agar-well diffusion technique. As to conditions: Serratia marcescens, 155449, 24 h; read-out: DIZ. An outline of the steps: as §4
In assay [13] the test system is Staphylococcus aureus. Kind of assay: Antibacterial activity against Staphylococcus aureus 155554A at 100 mg/ml after 24 hrs by agar-well diffusion technique. The conditions noted are these: read-out: DIZ. In outline: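 0.1 ml of the bacterial strain spread on nutrient agar. 4 mm wells were cut with a sterile cork borer and filled with test solution. Plates were incubated at 37 °C for 24 h. Inhibition zone diameters were measured around the wells, and the average of 3 replicas was recorded. Penicillin served as the antibacterial reference.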

The subject of assay [14] is Bacillus subtilis. Description: Antibacterial activity against Bacillus subtilis 154921 at 100 mg/ml after 24 hrs by agar-well diffusion technique. As to conditions: Bacillus subtilis, 154921, 24 h; read-out: DIZ. An outline of the steps: as §4

As for `N#Cc1c(-c2ccccc2)csc1NC(=O)c1cn[nH]c1N`, the zone of inhibition at 1000 µg/mL with Bacillus subtilis [1] came out at 2 mm; with Escherichia coli [2], 2.6 mm; with Staphylococcus aureus [3], 0 mm; with Candida albicans [4], 4 mm; with Pseudomonas aeruginosa [5] it was 6.6 mm; with Saccharomyces cerevisiae [6], 2.6 mm. Also, in the assay with Serratia marcescens [7], the zone of inhibition at 1000 µg/mL came to 0.7 mm.
With `N#Cc1c(-c2ccc(Cl)cc2)csc1NC(=O)c1cn[nH]c1N`, the zone of inhibition at 1000 µg/mL in the assay on Bacillus subtilis [1] came out at 7.3 mm; with Escherichia coli [2] it was 0 mm; in the assay on Staphylococcus aureus [3], 2 mm; in the assay on Candida albicans [4] it was 6.6 mm; in the assay on Pseudomonas aeruginosa [5] it was 3.3 mm; in the assay with Saccharomyces cerevisiae [6], 4 mm. For the same compound, the zone of inhibition at 1000 µg/mL in the assay on Serratia marcescens [7] came out at 2 mm.
`N#Cc1c(-c2ccccc2)c(C#N)c2[nH]c(=O)c3c(-c4ccccc4)csc3n2c1=N`: the zone of inhibition at 1000 µg/mL was found to be 4 mm with Bacillus subtilis [1]; 6.3 mm in the assay on Escherichia coli [2]; 0 mm with Staphylococcus aureus [3]; 2 mm in the assay with Candida albicans [4]; 4 mm in the assay on Pseudomonas aeruginosa [5]; 2.6 mm in the assay with Saccharomyces cerevisiae [6]. For the same compound, the zone of inhibition at 1000 µg/mL in the assay on Serratia marcescens [7] was determined as 4.6 mm.
On to `Cc1ccc(-c2c(C#N)c(=N)n3c([nH]c(=O)c4c(-c5ccccc5)csc43)c2C#N)cc1`, for which the zone of inhibition at 1000 µg/mL is 2 mm in the assay on Bacillus subtilis [1]; 2.6 mm with Escherichia coli [2]; 0 mm in the assay on Staphylococcus aureus [3]; 0 mm in the assay with Candida albicans [4]; 6 mm in the assay on Pseudomonas aeruginosa [5]; 0.7 mm in the assay on Saccharomyces cerevisiae [6]. Moreover, the zone of inhibition at 1000 µg/mL in the assay with Serratia marcescens [7] was 3.3 mm.
For the compound `N#Cc1c(-c2ccccc2)c(C#N)c2[nH]c(=O)c3c(-c4ccc(Cl)cc4)csc3n2c1=N`, the zone of inhibition at 1000 µg/mL in the assay with Bacillus subtilis [1] is 2 mm; with Escherichia coli [2], 4 mm; with Staphylococcus aureus [3], 0 mm; in the assay with Candida albicans [4], 0 mm; with Pseudomonas aeruginosa [5], 6 mm; with Saccharomyces cerevisiae [6] it was 4 mm. In the assay with Serratia marcescens [7], the zone of inhibition at 1000 µg/mL amounted to 4 mm.
For `Cc1ccc(-c2c(C#N)c(=N)n3c([nH]c(=O)c4c(-c5ccc(Cl)cc5)csc43)c2C#N)cc1`, the zone of inhibition at 1000 µg/mL with Bacillus subtilis [1] was 2 mm; in the assay with Escherichia coli [2] it was 3.3 mm; in the assay on Staphylococcus aureus [3], 0 mm; in the assay with Candida albicans [4] it was 0 mm; in the assay with Pseudomonas aeruginosa [5], 6 mm; with Saccharomyces cerevisiae [6], 2 mm. The zone of inhibition at 1000 µg/mL in the assay on Serratia marcescens [7] worked out at 4 mm.
For the compound `N#Cc1c(-c2ccc([N+](=O)[O-])cc2)c(C#N)c2[nH]c(=O)c3c(-c4ccc(Cl)cc4)csc3n2c1=N`, the zone of inhibition at 1000 µg/mL amounted to 4 mm in the assay on Bacillus subtilis [1]; 5.3 mm with Escherichia coli [2]; 0 mm in the assay with Staphylococcus aureus [3]; 2.6 mm with Candida albicans [4]; 6 mm in the assay with Pseudomonas aeruginosa [5]; 1.3 mm with Saccharomyces cerevisiae [6]. The zone of inhibition at 1000 µg/mL with Serratia marcescens [7] was found to be 4 mm.
Turning to `N#Cc1c(-c2ccc(Cl)cc2)c(C#N)c2[nH]c(=O)c3c(-c4ccc(Cl)cc4)csc3n2c1=N`, the zone of inhibition at 1000 µg/mL in the assay on Bacillus subtilis [1] was determined as 3.3 mm; in the assay on Escherichia coli [2], 4 mm; in the assay on Staphylococcus aureus [3], 0 mm; with Candida albicans [4], 0 mm; in the assay with Pseudomonas aeruginosa [5], 7 mm; with Saccharomyces cerevisiae [6], 0.7 mm. Besides, the zone of inhibition at 1000 µg/mL in the assay on Serratia marcescens [7] is 2.6 mm.
As to `CCOC(=O)c1sc2c(c1C)c(=O)[nH]c1c(C#N)c(-c3ccc(Cl)cc3)c(C#N)c(=N)n12`, the zone of inhibition at 1000 µg/mL with Bacillus subtilis [1] is 2 mm; in the assay with Escherichia coli [2] it was 8 mm; in the assay with Staphylococcus aureus [3], 0 mm; in the assay on Candida albicans [4], 0 mm; in the assay on Pseudomonas aeruginosa [5], 6 mm; with Saccharomyces cerevisiae [6] it was 0 mm. Moreover, the zone of inhibition at 1000 µg/mL in the assay on Serratia marcescens [7] was determined as 4.6 mm.
Consider `CN(C)c1ccc(/C=C(\C#N)C(=O)Nc2scc(-c3ccccc3)c2C#N)cc1`, for which the zone of inhibition at 1000 µg/mL with Bacillus subtilis [1] came to 0 mm; in the assay on Escherichia coli [2], 2 mm; in the assay with Staphylococcus aureus [3], 0 mm; in the assay on Candida albicans [4] it was 0 mm; with Pseudomonas aeruginosa [5] it was 4 mm; with Saccharomyces cerevisiae [6] it was 0 mm. For the same compound, the zone of inhibition at 1000 µg/mL with Serratia marcescens [7] turned out to be 7.3 mm.
As for `CN(C)c1ccc(/C=C(\C#N)C(=O)Nc2scc(-c3ccc(Cl)cc3)c2C#N)cc1`, the zone of inhibition at 1000 µg/mL in the assay with Bacillus subtilis [1] came out at 3.6 mm; with Escherichia coli [2], 2 mm; with Staphylococcus aureus [3], 0 mm; in the assay with Candida albicans [4], 0 mm; in the assay on Pseudomonas aeruginosa [5], 6 mm; in the assay on Saccharomyces cerevisiae [6] it was 0 mm. Besides, in the assay with Serratia marcescens [7], the zone of inhibition at 1000 µg/mL came out at 2 mm.
In the case of `N#Cc1c(-c2ccccc2)csc1NC(=O)c1ccc(-c2ccccc2)[nH]c1=O`, the zone of inhibition at 1000 µg/mL in the assay on Bacillus subtilis [1] is 1.6 mm; with Escherichia coli [2] it was 3.3 mm; in the assay on Staphylococcus aureus [3] it was 0 mm; in the assay on Candida albicans [4], 0 mm; with Pseudomonas aeruginosa [5] it was 5.3 mm; with Saccharomyces cerevisiae [6], 1.3 mm. Besides, the zone of inhibition at 1000 µg/mL with Serratia marcescens [7] is 2 mm.
As to `N#Cc1c(-c2ccccc2)csc1NC(=O)c1ccc(-c2cccs2)[nH]c1=O`, the zone of inhibition at 1000 µg/mL in the assay with Bacillus subtilis [1] was found to be 2 mm; with Escherichia coli [2], 2 mm; in the assay with Staphylococcus aureus [3], 0 mm; in the assay with Candida albicans [4], 0 mm; in the assay on Pseudomonas aeruginosa [5], 4 mm; with Saccharomyces cerevisiae [6], 2 mm. For the same compound, in the assay on Serratia marcescens [7], the zone of inhibition at 1000 µg/mL is 2 mm.
As to `Cc1cccc(-c2ccc(C(=O)Nc3scc(-c4ccccc4)c3C#N)c(=O)[nH]2)n1`, the zone of inhibition at 1000 µg/mL with Bacillus subtilis [1] stood at 0 mm; in the assay on Escherichia coli [2], 0 mm; in the assay with Staphylococcus aureus [3], 0 mm; in the assay on Candida albicans [4], 0 mm; with Pseudomonas aeruginosa [5] it was 4 mm; in the assay with Saccharomyces cerevisiae [6], 0 mm. Moreover, in the assay with Serratia marcescens [7], the zone of inhibition at 1000 µg/mL was 0 mm.
Regarding `C[C@@H]1C[C@@H]([C@H](O)CC2CC(=O)NC(=O)C2)C(=O)[C@@H](C)C1` [CYCLOHEXIMIDE], the zone of inhibition at 100000 µg/mL came out at 40 mm with Saccharomyces cerevisiae [8] and 0 mm with Candida albicans [9].
For `CC1(C)S[C@@H]2[C@H](NC(=O)Cc3ccccc3)C(=O)N2[C@H]1C(=O)O` [PENICILLIN G], the zone of inhibition at 100000 µg/mL worked out at 30 mm in the assay with Pseudomonas aeruginosa [10]; 8.6 mm in the assay on Escherichia coli [11]; 7 mm with Serratia marcescens [12]; 40 mm in the assay with Staphylococcus aureus [13]; 4.6 mm in the assay on Bacillus subtilis [14].

For the origin of these results see ChEMBL document CHEMBL2021764, “2-Aminothiophenes as building blocks in heterocyclic synthesis: synthesis and antimicrobial evaluation of a new class of pyrido[1,2-a]thieno[3,2-e]pyrimidine, quinoline and pyridin-2-one derivatives” (2012).
